For 46 compounds, Change and ED50 results are on record in ChEMBL document CHEMBL1129425, “New potent antihyperglycemic agents in db/db mice: synthesis and structure-activity relationship studies of (4-substituted benzyl) (trifluoromethyl)pyrazoles and -pyrazolones” (1996).

Usually ED50 stands for the dose at which the effect has come halfway, by size or by number of responders. The low end stands for greater potency, the high end for weaker potency.

Holding throughout (assay type): functional
For test [1], the system named is Mus musculus. Briefly: Percent change in the plasma glucose concentration of drug-treated db/db mice ([…], perorally) relative to vehicle at the dose 20 mg/kg. Particulars: route oral. An outline of the steps:
(§1)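 Oral dosing of db/db mice once daily for 3 days, fed ad libitum. On day 4, food was withdrawn and a fourth dose given, then mice were fasted. After 4 h, mice were anesthetized with halothane and decapitated, and blood was collected into fluoride tubes. Plasma glucose was measured on an autoanalyzer and reported as mean ± SE percent change versus vehicle controls. […]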

The species entered for test [2] is Mus musculus. Briefly: Percent change in the plasma glucose concentration of drug -treated db/db mice ([…], perorally) relative to vehicle (dose not specified).
For test [3], the system named is Mus musculus. Briefly: Percent change in the plasma glucose concentration of drug-treated db/db mice (4-6 mice, perorally) relative to vehicle at the dose 5 mg/kg. Particulars: route oral. An outline of the steps:
as §1

Test [4] concerns Mus musculus. Kind of test: Concentration required to cause significant reduction in plasma glucose when administered orally in mice. The note with it: po.
Test [5] concerns Mus musculus. Briefly: Percent change in the plasma glucose concentration of drug -treated db/db mice ([…], perorally) relative to vehicle at the dose 0.5 mg/kg. Particulars: route oral. In short, it runs like this: as §1
In test [6] the test system is Mus musculus. Briefly: Percent change in the plasma glucose concentration of drug -treated db/db mice ([…], perorally) relative to vehicle at the dose 100 mg/kg. Particulars: route oral.
The subject of test [7] is Mus musculus. Kind of test: Percent change in the plasma glucose concentration of drug -treated db/db mice ([…], perorally) relative to vehicle at the dose 2 mg/kg. The note with it: route oral.
In test [8] the test system is Mus musculus. Briefly: Percent change in the plasma glucose concentration of drug -treated db/db mice (4-6 mice, perorally) relative to vehicle at the dose mg/kg. In short, it runs like this:
as §1

Test [9] concerns Mus musculus. Briefly: Percent change in the plasma glucose concentration of drug -treated db/db mice (4-6 mice, perorally) relative to vehicle at the dose 120 mg/kg. The note with it: route oral. An outline of the steps:
as §1

For `CSc1ccc(Cc2c(C(F)(F)F)n(C)n(C)c2=O)cc1`, the Change in the test with Mus musculus [1] is recorded as -6%.
`CSc1ccc(Cc2c(C(F)(F)F)[nH]n(C)c2=O)cc1`: the Change is reported as -40% in the test listed under Mus musculus [2] and -11% in the test on Mus musculus [3].
Turning to `Oc1[nH]nc(C(F)(F)F)c1Cc1ccc(OC(F)(F)F)cc1`, in the test on Mus musculus [3], the Change was -4%.
Still for that read-out and setting: under `COc1ccc(Cc2c(C(F)(F)F)n[nH]c2O)cc1` stands -22%.
`CSc1ccc(Cc2c(C(F)(F)F)n[nH]c2O)cc1`: in the test with Mus musculus [4], the ED50 came to 9.85 mg/kg. The Change in the test on Mus musculus [5] is reported as -13%; in the test with Mus musculus [6] it was -68%; in the test on Mus musculus [7], -29%; in the test on Mus musculus [1] it was -57%; with Mus musculus [3], -43%.
With `CC(C)Sc1ccc(Cc2c(C(F)(F)F)n[nH]c2O)cc1`, the Change in the test on Mus musculus [1] is reported as -32%.
The same measure, in the same setting: the result for `CCCCOc1nn(CCCC)c(C(F)(F)F)c1Cc1ccc(CC)cc1` reads -3%.
Consider `Oc1[nH]nc(C(F)(F)F)c1Cc1ccccc1`, for which the Change with Mus musculus [6] was -33%.
Consider `Oc1[nH]nc(C(F)(F)F)c1Cc1ccc(Br)cc1`, for which the Change in the test with Mus musculus [7] is given as -5%; in the test on Mus musculus [1] it was -47%; with Mus musculus [3], -24%.
For the compound `CSc1ccc(CC2(C)C(=O)N(C)N=C2C(F)(F)F)cc1` (configuration not stated), the Change with Mus musculus [1] is recorded as 6%.
With `CSc1ccc(Cc2c(C)n[nH]c2O)cc1`, the Change with Mus musculus [6] was -39%; in the test with Mus musculus [1] it was -36%.
In the case of `COc1c(Cc2ccc(SC)cc2)c(C(F)(F)F)nn1C`, the Change in the test with Mus musculus [3] is on record as -39%.
For the compound `CC(C)(C)C(=O)c1ccc(Cc2c(C(F)(F)F)n[nH]c2O)cc1`, in the test on Mus musculus [8], the Change is given as -23%.
In the case of `COc1nn(C)c(C(F)(F)F)c1Cc1ccc(SC)cc1`, the values for the Change in the test with Mus musculus [7], in the test with Mus musculus [1] and with Mus musculus [3] were -20%, -49% and -41%, respectively.
The corresponding values for `CCSc1ccc(Cc2c(C(F)(F)F)n[nH]c2O)cc1` are -23%, -38% and -25%.
Take `CCCCCCc1ccc(Cc2c(C(F)(F)F)n[nH]c2O)cc1`: the Change with Mus musculus [1] is on record as 5%.
The same measure, in the same setting: under `CSc1ccc(CC2(C)C(=O)NN=C2C(F)(F)F)cc1` (configuration not stated) stands -9%; under `CC(C)(C)c1ccc(Cc2c(C(F)(F)F)n[nH]c2O)cc1`, -7%.
Take `Oc1[nH]nc(C(F)(F)F)c1Cc1ccc(C(F)(F)F)cc1`: the Change with Mus musculus [3] is given as -15%.
As for `CSc1ccc(Cc2c(C(F)(F)F)[nH]n(Cc3ccccc3)c2=O)cc1`, in the test with Mus musculus [1], the Change is recorded as 10%.
For `CCOc1nn(CC)c(C(F)(F)F)c1Cc1ccc(SC)cc1`, the Change with Mus musculus [3] is recorded as 5%.
Consider `C[S+]([O-])c1ccc(Cc2c(C(F)(F)F)n[nH]c2O)cc1` (configuration not stated), for which the Change was -25% in the test on Mus musculus [7] and -33% in the test on Mus musculus [3].
In the case of `Oc1[nH]nc(C(F)(F)F)c1Cc1ccc(F)cc1`, the Change is -20% with Mus musculus [1] and -3% in the test on Mus musculus [3].
Turning to `CC(C)c1ccc(Cc2c(C(F)(F)F)n[nH]c2O)cc1`, the Change in the test with Mus musculus [3] is reported as -17%.
On to `CSc1ccc(Cc2c(C(F)(F)F)n(C)[nH]c2=O)cc1`, for which the Change was -29% in the test on Mus musculus [1] and -7% with Mus musculus [3].
`C/C(=N\O)c1ccc(Cc2c(C(F)(F)F)n[nH]c2O)cc1`: the Change with Mus musculus [3] is reported as -28%.
Still for that read-out and setting: the result for `CCc1ccc(Cc2c(C(F)(F)F)n[nH]c2OC)cc1` reads -36%.
Regarding `CCc1ccc(Cc2c(C(F)(F)F)n[nH]c2O)cc1`, the results for the Change in the test with Mus musculus [5], in the test with Mus musculus [7] and in the test on Mus musculus [3] were -11%, -28% and -39%, respectively.
Take `CSc1ccc(Cc2c(C(F)(F)F)n[nH]c2OC(C)C)cc1`: the Change in the test on Mus musculus [1] is on record as -40%.
Regarding `Oc1[nH]nc(C(F)(F)F)c1Cc1ccc(SC(F)(F)F)cc1`, the Change in the test with Mus musculus [1] is -15%; with Mus musculus [3], 5%.
Regarding `Oc1[nH]nc(C(F)(F)F)c1Cc1ccc(Cl)cc1`, the Change in the test on Mus musculus [3] is listed as -6%.
Still for that read-out and setting: the result for `CCOc1c(Cc2ccc(SC)cc2)c(C(F)(F)F)nn1CC` reads -23%.
As for `CCCCc1ccc(Cc2c(C(F)(F)F)n[nH]c2O)cc1`, the Change in the test with Mus musculus [3] was -7%.
As for `Cc1ccc(Cc2c(C(F)(F)F)n[nH]c2O)cc1`, the Change in the test with Mus musculus [1] is recorded as -36%.
In the case of `CCc1ccc(Cc2c(OC)nn(C)c2C(F)(F)F)cc1`, the Change in the test on Mus musculus [3] is -38%.
For the compound `COc1[nH]nc(C(F)(F)F)c1Cc1ccc(SC)cc1`, the results for the Change in the test with Mus musculus [7] and in the test with Mus musculus [1] were -16% and -57%, respectively.
`CC(O)c1ccc(Cc2c(C(F)(F)F)n[nH]c2O)cc1` (configuration not stated): the Change in the test with Mus musculus [3] is reported as -18%.
In the case of `Oc1[nH]nc(C(F)(F)F)c1Cc1ccc2ccccc2c1`, the Change with Mus musculus [1] is -45%.
Take `CCCCSc1ccc(Cc2c(C(F)(F)F)n[nH]c2O)cc1`: the Change in the test with Mus musculus [1] was -3%.
Still for that read-out and setting: the result for `Oc1[nH]nc(C(F)(F)F)c1Cc1ccc(C(F)(C(F)(F)F)C(F)(F)F)cc1` reads 1%.
As to `CCNc1ccc(Cc2c(C(F)(F)F)n[nH]c2O)cc1`, the Change in the test with Mus musculus [9] was -61%; in the test on Mus musculus [3], -11%.
As to `CCCCOc1[nH]nc(C(F)(F)F)c1Cc1ccc(CC)cc1`, the Change in the test with Mus musculus [1] was -34%.
Turning to `CC(=O)c1ccc(Cc2c(C(F)(F)F)n[nH]c2O)cc1`, the Change in the test with Mus musculus [3] is reported as -19%.
Take `CCCc1ccc(Cc2c(C(F)(F)F)n[nH]c2O)cc1`: the Change with Mus musculus [1] is -44%.
The same measure, in the same setting: the result for `Oc1[nH]nc(C(F)(F)F)c1Cc1ccc(I)cc1` reads -48%.
As to `CS(=O)(=O)c1ccc(Cc2c(C(F)(F)F)n[nH]c2O)cc1`, the Change in the test on Mus musculus [3] is given as 2%.
